Data on one compound can be found in ChEMBL document CHEMBL1212735, “Metronidazole resistance in Prevotella spp. and description of a new nim gene in Prevotella baroniae” (2010).

What all share (format): functional
Test [1] deals with Prevotella bivia. As to the kind of experiment: Antimicrobial activity against Prevotella bivia LBN 467 deficient in nimI gene assessed as inhibition of growth after three consecutive subcultures on compound free medium by agar dilution method. The gist of the method:
(§1)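 Resistance induction: bacterial suspensions were plated on supplemented brucella blood agar with rising metronidazole concentrations. Colonies from the highest concentration were tested by agar dilution. MIC was then redetermined after three consecutive subcultures on drug-free agar. Resistance counted as stable if the MIC held within ±1 dilution. Anaerobic growth at 37°C. Duplicate experiments.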

In test [2] the test system is Prevotella buccae. The test can be described thus: Antimicrobial activity against Prevotella buccae LBN 465 deficient in nimI gene assessed as inhibition of growth after three consecutive subcultures on compound free medium by agar dilution method. Conditions: Segatella buccae. The gist of the method:
as §1
In general terms: In agar dilution the substance is mixed into plates at graded concentrations.

The test system of test [3] is Prevotella nanceiensis. The test can be described thus: Antimicrobial activity against Prevotella nanceiensis LBN 410 deficient in nimI gene assessed as inhibition of growth after three consecutive subcultures on compound free medium by agar dilution method. Conditions: Hoylesella nanceiensis. The method in brief:
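Stability of induced resistance: metronidazole-selected isolates were subcultured three consecutive times on drug-free brucella blood agar (5% sheep blood, hemin, vitamin K1) under anaerobic conditions, then MIC was redetermined by CLSI agar dilution. Resistance was called stable if the MIC held within ±1 dilution. Duplicate experiments.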

The test system of test [4] is Prevotella bivia. The test can be described thus: Antimicrobial activity against Prevotella bivia LBN 330 deficient in nim gene assessed as inhibition of growth at 48 hrs by agar dilution method. Conditions: LBN 330, 48 h. The method in brief: (§2)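 Metronidazole MIC by agar dilution (CLSI M11-A7) on brucella agar with 5% sheep blood, hemin and vitamin K1. Plates were read after 48 h at 35°C under anaerobic conditions. Susceptible was MIC ≤ 4 μg/ml and resistant MIC ≥ 8 μg/ml (EUCAST). B. fragilis ATCC 25285T and B. thetaiotaomicron ATCC 29741 were run as controls. Duplicate assays.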

Test [5] has as its system Prevotella bivia. As to the kind of experiment: Antimicrobial activity against Prevotella bivia LBN 361 deficient in nim gene assessed as inhibition of growth at 48 hrs by agar dilution method. Conditions: LBN 361, 48 h. The method in brief:
as §2

Test [6] deals with Prevotella bivia. As to the kind of experiment: Antimicrobial activity against Prevotella bivia LBN 371 deficient in nim gene assessed as inhibition of growth at 48 hrs by agar dilution method. Conditions: LBN 371, 48 h. The method in brief:
as §2

The test system of test [7] is Prevotella bivia. The test can be described thus: Antimicrobial activity against Prevotella bivia LBN 464 deficient in nim gene assessed as inhibition of growth at 48 hrs by agar dilution method. Conditions: LBN 464, 48 h. The method in brief: as §2
Test [8] concerns Prevotella bivia. The test can be described thus: Antimicrobial activity against Prevotella bivia LBP 4 deficient in nim gene assessed as inhibition of growth at 48 hrs by agar dilution method. Conditions: LBP 4, 48 h. The gist of the method: as §2
Test [9] concerns Prevotella nanceiensis. The test can be described thus: Antimicrobial activity against Prevotella nanceiensis LBN 410 deficient in nim gene assessed as inhibition of growth at 48 hrs by agar dilution method. Conditions: Hoylesella nanceiensis, LBN 410, 48 h. The method in brief: as §2
Test [10] has as its system Prevotella bivia. The test can be described thus: Antimicrobial activity against slow growing colonies of Prevotella bivia LBN 330 deficient in nim gene assessed as inhibition of growth at 48 hrs by agar dilution method. Conditions: LBN 330, 48 h. The gist of the method:
(§3)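 Slowly growing colonies inside the Etest inhibition zone, seen after prolonged incubation (an additional 72 h after the 48 h reading), were subcultured without antibiotic. They were then retested for metronidazole MIC by agar dilution on supplemented brucella blood agar under anaerobic conditions.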

Test [11] has as its system Prevotella bivia. The test can be described thus: Antimicrobial activity against slow growing colonies of Prevotella bivia LBN 346 deficient in nim gene assessed as inhibition of growth at 48 hrs by agar dilution method. Conditions: LBN 346, 48 h. The gist of the method: as §3
Test [12] concerns Prevotella baroniae. The test can be described thus: Antimicrobial activity against Prevotella baroniae DSM 16972T expressing nimI gene assessed as inhibition of growth after several passages on plates containing increasing concentrations of compound by agar dilution method. Conditions: Segatella baroniae. The gist of the method: (§4)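 Induction of metronidazole resistance: bacterial suspensions inoculated onto brucella blood agar (5% sheep blood, hemin, vitamin K1) containing metronidazole at increasing concentrations, grown anaerobically at 37°C. Colonies growing at the highest concentration were retested for MIC by CLSI agar dilution on the same agar. Duplicate experiments.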

Test [13] deals with Prevotella baroniae. The test can be described thus: Antimicrobial activity against Prevotella baroniae LBN 432 expressing nimI gene assessed as inhibition of growth after several passages on plates containing increasing concentration of compound by agar dilution method. Conditions: Segatella baroniae. The method in brief:
as §4

≈ marks a conversion by molar mass, not a printed value. Where only a bound is given, the exact number is not on record here.

Take `Cc1ncc([N+](=O)[O-])n1CCO` [METRONIDAZOLE]: the MIC (usually the lowest concentration found to suppress growth) in test [1] is above 256 µg/mL; in test [2], 64 µg/mL (≈ 374 µM); in test [3], 256 µg/mL (≈ 1500 µM); in [4], 2 µg/mL (≈ 11.7 µM); in test [5] it was 2 µg/mL (≈ 11.7 µM); in test [6] it was 4 µg/mL (≈ 23.4 µM). Also, the MIC turned out to be 8 µg/mL (≈ 46.7 µM) in test [7]; 2 µg/mL (≈ 11.7 µM) in test [8]; 1 µg/mL (≈ 5.84 µM) in [9]; 16 µg/mL (≈ 93.5 µM) in [10]; 16 µg/mL (≈ 93.5 µM) in test [11]; 16 µg/mL (≈ 93.5 µM) in [12]. Further, the MIC in test [13] is 64 µg/mL (≈ 374 µM).
